From ChEMBL document CHEMBL4316602, “Investigating the promiscuity of the chloramphenicol nitroreductase from Haemophilus influenzae towards the reduction of 4-nitrobenzene derivatives” (Bioorg Med Chem Lett, 2019)

What was measured:
Assay type in all cases: ADME; call rule not given here
[1] = Substrate activity at recombinant Haemophilus influenzae Chloramphenicol nitroreductase expressed in Escherichia coli assessed as ratio Kcat to Km measured at 30 sec interval for 30 mins in presence of NADPH at 37 degC by Michaelis-Menton plot analysis; conditions: 0.5 h
Procedure, shortened: (§1)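 Chloramphenicol varied 0–2500 µM (0, 1, 5, 10, 50, 100, 250, 500, 2500) with 0.4 µM CNR, 750 µM NADPH, 50 mM Tris-HCl pH 8.0, at 37 or 50 °C. NADPH consumption was followed at 340 nm every 30 s for 30 min. Initial rates came from the first 2–5 min, fitted to Michaelis–Menten for kcat and Km.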

[2] = Substrate activity at recombinant Haemophilus influenzae Chloramphenicol nitroreductase expressed in Escherichia coli assessed as Kcat measured at 30 sec interval for 30 mins in presence of NADPH at 37 degC by Michaelis-Menton plot analysis; conditions: 0.5 h; procedure, shortened: as §1
[3] = Substrate activity at recombinant Haemophilus influenzae Chloramphenicol nitroreductase expressed in Escherichia coli assessed as Kcat measured at 30 sec interval for 30 mins in presence of NADPH at 50 degC by Michaelis-Menton plot analysis; conditions: 0.5 h; procedure, shortened: as §1
[4] = Substrate activity at recombinant Haemophilus influenzae Chloramphenicol nitroreductase expressed in Escherichia coli assessed as ratio of Kcat to Km measured at 30 sec interval for 30 mins in presence of NADPH at 50 degC by Michaelis-Menton plot analysis; conditions: 0.5 h; procedure, shortened: as §1
[5] = test system: Chloramphenicol nitroreductase; experiment: Substrate activity at recombinant Haemophilus influenzae Chloramphenicol nitroreductase expressed in Escherichia coli assessed as Km measured at 30 sec interval for 30 mins in presence of NADPH at 37 degC by Michaelis-Menton plot analysis; procedure, shortened: as §1
[6] = Substrate activity at recombinant Haemophilus influenzae Chloramphenicol nitroreductase expressed in Escherichia coli at 150 uM measured at 30 sec interval for 60 mins in presence of NADPH at 50 degC; conditions: 1 h
[7] = test system: Chloramphenicol nitroreductase; experiment: Substrate activity at recombinant Haemophilus influenzae Chloramphenicol nitroreductase expressed in Escherichia coli assessed as Km measured at 30 sec interval for 30 mins in presence of NADPH at 50 degC by Michaelis-Menton plot analysis; procedure, shortened: as §1
[8] = Substrate activity at recombinant Haemophilus influenzae Chloramphenicol nitroreductase expressed in Escherichia coli at 150 uM measured at 30 sec interval for 60 mins in presence of NADPH at pH 8; conditions: pH 8, 1 h
Procedure, shortened: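 Each nitro compound at 150 µM in 50 mM Tris-HCl pH 8.0 with 1.0 mM NADPH. Started with 1 µM CNR and read at 340 nm (NADPH) every 30 s for 60 min. Initial rates were taken from the first 5 min and expressed as % of the chloramphenicol rate.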

[9] = Substrate activity at recombinant Haemophilus influenzae Chloramphenicol nitroreductase expressed in Escherichia coli assessed as benzoic acid formation at 1 mM measured after 24 hrs at pH 8 under 37 degC by LC-MS analysis; conditions: pH 8, 24 h, 1000 µM
Procedure, shortened: (§2)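 50 mM Tris-HCl pH 8.0 holding 1 mM nitro compound, 5 µM CNR and 100 µM NADPH. NADPH is regenerated by 40 mM glucose plus 4 µM glucose dehydrogenase. Incubated 24 h at 37 °C, then extracted with EtOAc, dried, redissolved in MeOH and analysed by LCMS for reduction products.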

[10] = Substrate activity at recombinant Haemophilus influenzae Chloramphenicol nitroreductase expressed in Escherichia coli assessed as 4-aminoether formation at 1 mM measured after 24 hrs at pH 8 under 37 degC by LC-MS analysis; conditions: pH 8, 24 h, 1000 µM; procedure, shortened: as §2
[11] = Substrate activity at recombinant Haemophilus influenzae Chloramphenicol nitroreductase expressed in Escherichia coli assessed as hydroxylamine formation at 1 mM measured after 24 hrs at pH 8 under 37 degC by LC-MS analysis; conditions: pH 8, 24 h, 1000 µM; procedure, shortened: as §2

Structure (SMILES): O=C(N[C@H](CO)[C@H](O)c1ccc([N+](=O)[O-])cc1)C(Cl)Cl [CHLORAMPHENICOL]
- Kcat/Km [1]: 0.22 s⁻¹ µM⁻¹
- Kcat [2]: 61 s⁻¹
- Kcat [3]: 65 s⁻¹
- Kcat/Km [4]: 0.34 s⁻¹ µM⁻¹
- Km at 0.5 h [5]: 273 µM
- Activity [6]: Active
- Km at 0.5 h [7]: 191 µM
- Activity [8]: Active

Structure (SMILES): O=C(OCc1ccc([N+](=O)[O-])cc1)c1ccc(Cl)cc1
- Activity [9]: Active

Structure (SMILES): O=[N+]([O-])c1ccc(COCc2ccc(Br)cc2)cc1
- Activity [10]: Active
- Activity [11]: Active

Structure (SMILES): O=C(OCc1ccc([N+](=O)[O-])cc1)c1ccc(Cl)cc1F
- Activity [9]: Active
